In ChEMBL document CHEMBL2429727, “Syntheses, biological evaluation and SAR of ingenol mebutate analogues for treatment of actinic keratosis and non-melanoma skin cancer” (Bioorg Med Chem Lett, 2013):

Columns and labels:
[1] = Induction of necrosis in human HeLa cells after 30 mins by resazurin assay; assay type: cell-based; conditions: read-out: LC50
How it was run: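 HeLa cells exposed to increasing ester concentrations up to 400 µM for 30 min at 37 °C. Remaining metabolic activity then read with a resazurin-based dye. LC50 is the concentration causing 50% loss of metabolic activity.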

Keratinocyte [2] = assay: Induction of IL-8 release in human primary epidermal keratinocytes after 6 hrs by HTRF assay; assay type: functional, cell-based
Keratinocyte [3] = assay: Induction of TNFalpha release in human primary epidermal keratinocytes after 6 hrs; assay type: functional, cell-based
How it was run: (§1)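 Human adult log-phase primary epidermal keratinocytes subcultured at 10,000 cells/well. Incubated with titrated compound for 6 h at 37 °C in humidified 95% air/5% CO2. Secreted cytokines quantified on 4-spot cytokine plates. EC50 is the concentration giving 50% of the maximum effect of the ingenol mebutate reference. Emax is maximal response relative to that reference.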

[4] = Induction of oxidative burst in polymorphonuclear leukocytes (unknown origin) isolated from buffy coat after 40 mins by fluorescence assay; assay type: functional, cell-based
How it was run: (§2)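 PMN isolated and purified from fresh buffy coats, then incubated 40 min at ambient temperature with titrated compound (top concentration 10 µM) premixed with hydroethidine. Respiratory burst read as fluorescence in relative light units, emission 579 nm, excitation 485 nm. EC50 and Emax are expressed relative to the maximum effect of the ingenol mebutate reference.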

[5] = Chemical stability of the compound in aqueous buffer assessed as drug recovery after 16 hrs at pH 7.4 by HPLC analysis; assay type: physicochemical; conditions: read-out: Drug recovery
How it was run: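 DMSO stock diluted with pre-heated (37 °C) aqueous buffer pH 7.4 to at most 30% v/v organic content, then shaken. Held in the HPLC autosampler at 37 °C, first injected within 5 min, then injected repeatedly over 16 h. Recovery taken from the fall in compound peak area, UV detection normally at 270 nm.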

Keratinocyte [6] = assay: Induction of IL-8 release in human primary epidermal keratinocytes after 6 hrs by HTRF assay relative to ingenol mebutate; assay type: functional
Keratinocyte [7] = assay: Induction of TNFalpha release in human primary epidermal keratinocytes after 6 hrs relative to ingenol mebutate; assay type: functional; how it was run: as §1
[8] = Induction of oxidative burst in polymorphonuclear leukocytes (unknown origin) isolated from buffy coat at 10 uM after 40 mins by fluorescence assay relative to ingenol mebutate; assay type: functional; how it was run: as §2
[9] = molecular target: Protein kinase C delta type (Homo sapiens, UniProt Q05655); assay: Activation of PKCdelta (unknown origin) using phosphatidylserine […]; conditions: read-out: EC50
Sequence of Protein kinase C delta type (Q05655 whole entry): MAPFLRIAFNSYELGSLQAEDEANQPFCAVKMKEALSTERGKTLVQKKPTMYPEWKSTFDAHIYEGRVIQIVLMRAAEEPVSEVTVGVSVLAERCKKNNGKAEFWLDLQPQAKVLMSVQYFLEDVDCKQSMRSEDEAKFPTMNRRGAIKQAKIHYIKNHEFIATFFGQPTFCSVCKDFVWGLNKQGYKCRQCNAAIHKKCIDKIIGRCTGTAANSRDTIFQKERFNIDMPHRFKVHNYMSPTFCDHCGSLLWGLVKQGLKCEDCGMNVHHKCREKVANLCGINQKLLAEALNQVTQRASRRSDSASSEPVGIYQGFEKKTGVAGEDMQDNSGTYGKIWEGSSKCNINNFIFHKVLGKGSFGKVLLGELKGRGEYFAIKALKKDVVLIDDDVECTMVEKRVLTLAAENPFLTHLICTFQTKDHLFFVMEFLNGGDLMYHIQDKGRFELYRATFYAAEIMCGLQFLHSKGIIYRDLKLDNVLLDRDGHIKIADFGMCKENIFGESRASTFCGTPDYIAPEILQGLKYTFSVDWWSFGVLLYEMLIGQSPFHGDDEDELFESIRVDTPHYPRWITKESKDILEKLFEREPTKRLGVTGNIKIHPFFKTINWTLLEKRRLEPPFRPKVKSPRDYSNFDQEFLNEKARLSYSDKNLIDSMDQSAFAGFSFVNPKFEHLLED
How it was run: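 PKCdelta assayed in vitro by phosphorylation of a PKC peptide substrate, with 0.05 mg/mL phosphatidylserine and no diacylglycerol so stimulation could be seen. Compounds serially diluted at semilogarithmic intervals, twelve points from 10 µM. Reaction started by adding ATP.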

SMILES | CC50 at 0.5 h [1] [µM] | EC50 (Keratinocyte [2]) [µM] | EC50 (Keratinocyte [3]) [µM] | EC50 [4] [µM] | remaining at 16 h [5] [%] | Emax (Keratinocyte [6]) [%] | Emax (Keratinocyte [7]) [%] | Emax at 10 µM [8] [%] | EC50 [9] [µM]
C/C=C(/C)C(=O)O[C@H]1C(C)=C[C@]23C(=O)[C@@H](C=C(COC)[C@@H](O)[C@]12O)[C@H]1[C@@H](C[C@H]3C)C1(C)C | 400 | 10 | 10 | 10 | 77 |  |  |  | 
CC1=C[C@]23C(=O)[C@@H](C=C(CO)[C@@H](O)[C@@]24OC(=O)O[C@@H]14)[C@H]1[C@@H](C[C@H]3C)C1(C)C | 400 | 0.171 | 0.253 | 0.181 |  | 109 | 112 | 124 | 
CC#CC(=O)O[C@H]1C(C)=C[C@]23C(=O)[C@@H](C=C(CO)[C@@H](O)[C@]12O)[C@H]1[C@@H](C[C@H]3C)C1(C)C |  | 10 | 10 | 0.017 | 5 |  |  | 112 | 
CCCCCCCCCC(=O)O[C@H]1C(C)=C[C@]23C(=O)[C@@H](C=C(CO)[C@@H](O)[C@]12O)[C@H]1[C@@H](C[C@H]3C)C1(C)C | 117 | 0.008 | 0.011 | 0.01 |  | 94 | 96 | 137 | 0.0053
C=C(C)C(=O)O[C@H]1C(C)=C[C@]23C(=O)[C@@H](C=C(CO)[C@@H](O)[C@]12O)[C@H]1[C@@H](C[C@H]3C)C1(C)C | 406 | 0.246 | 0.213 | 0.0061 | 20 | 74 | 77 | 114 | 
CC1=C[C@]23C(=O)[C@@H](C=C(CO)[C@@H](O)[C@]2(O)[C@H]1OC(=O)C1CC1)[C@H]1[C@@H](C[C@H]3C)C1(C)C |  | 0.256 | 0.243 | 0.026 | 30 | 83 | 81 | 112 | 
CCCC(=O)O[C@H]1C(C)=C[C@]23C(=O)[C@@H](C=C(CO)[C@@H](O)[C@]12O)[C@H]1[C@@H](C[C@H]3C)C1(C)C |  | 0.313 | 0.318 | 0.025 | 18 | 115 | 87 | 88 | 
CC1=C[C@]23C(=O)[C@@H](C=C(CO)[C@@H](O)[C@]2(O)[C@H]1OC(=O)C12C[C@@H]4C[C@@H](C[C@H]1C4)C2)[C@H]1[C@@H](C[C@H]3C)C1(C)C | 77 | 0.027 | 0.036 | 0.0083 | 70 | 65 | 55 | 136 | 
CC1=C[C@]23C(=O)[C@@H](C=C(CO)[C@@H](O)[C@]2(O)[C@H]1OC(=O)C(C)C)[C@H]1[C@@H](C[C@H]3C)C1(C)C |  | 0.12 | 0.112 | 0.019 | 30 | 63 | 72 | 104 | 
CC1=C[C@]23C(=O)[C@@H](C=C(CO)[C@@H](O)[C@]2(O)[C@H]1OC(=O)C1CCCCC1)[C@H]1[C@@H](C[C@H]3C)C1(C)C | 112 | 10 | 10 | 0.006 | 35 | 43 | 47 | 104 | 
CC1=C[C@]23C(=O)[C@@H](C=C(CO)[C@@H](O)[C@]2(O)[C@H]1O)[C@H]1[C@@H](C[C@H]3C)C1(C)C [INGENOL] | > 400 | 10 | 10 | 10 | > 95 |  |  |  | 
CC1=C[C@]23C(=O)[C@@H](C=C(CO)[C@@H](O)[C@@]24OC(=O)CO[C@@H]14)[C@H]1[C@@H](C[C@H]3C)C1(C)C |  | 10 | 10 | 10 | 25 |  |  |  | 
CC1=C[C@]23C(=O)[C@@H](C=C(CO)[C@@H](O)[C@]2(O)[C@H]1OC(=O)C1CCC1)[C@H]1[C@@H](C[C@H]3C)C1(C)C |  | 0.882 | 0.45 | 0.01 | 10 | 55 | 60 | 111 | 
